Experimental data reported in ChEMBL document CHEMBL1240347, “MK-7009, a potent and selective inhibitor of hepatitis C virus NS3/4A protease” (Antimicrob Agents Chemother, 2010).

Tests used:
[1] = test system: Hepatitis C virus genotype 1b; assay: Antiviral activity against Hepatitis C virus genotype 1b containing NS3/con1 protease mutant by TaqMan-based assay; conditions: subtype 1b
[2] = Volume of distribution in rhesus monkey at 2 mg/kg, iv by LC/MS/MS analysis; type: ADME, organism-based, Macaca mulatta; set-up: dose 2 mg/kg, route intravenous; conditions: in vivo
Summary of the method: (§1)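 Fasted animals received an IV bolus in DMSO at 1.0 ml/kg for rats and 0.1 ml/kg for dogs and rhesus monkeys, at 2 mg/kg; n = 3 per species. Blood was drawn into EDTA tubes at set times, and plasma was separated by centrifugation and stored at −70°C. Drug was quantified by LC/MS/MS after protein precipitation.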

[3] = test system: Hepatitis C virus; assay: Antiviral activity against Hepatitis C virus containing NS3/4a ps20 sequence by transient cell-base protease activity; type: functional, organism-based, Hepacivirus hominis
Summary of the method: (§2)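 Transient cell-based phenotype assay of protease activity, using NS3/4A sequences cloned from plasma of HCV-infected patients. EC50s were determined.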

[4] = test system: Hepatitis C virus; assay: Antiviral activity against Hepatitis C virus containing NS3/4a ps32 sequence by transient cell-base protease activity; type: functional, organism-based, Hepacivirus hominis
Summary of the method: as §2

[5] = test system: Hepatitis C virus; assay: Antiviral activity against Hepatitis C virus containing NS3/F43S protease mutant activity by TaqMan-based assay; type: functional, organism-based, Hepacivirus hominis
[6] = test system: Hepatitis C virus; assay: Antiviral activity against Hepatitis C virus containing NS3/4a ps31 sequence by transient cell-base protease activity; type: functional, organism-based, Hepacivirus hominis
Summary of the method: as §2

[7] = Inhibition of Hepatitis C virus genotype 2b NS3/4A protease activity; set-up: species or system Hepatitis C virus subtype 2b
Summary of the method: (§3)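 Recombinant NS3/4A protease was expressed in and purified from E. coli. Inhibition was measured by a time-resolved, internally quenched fluorescence assay at low enzyme concentration. Kis were reported.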

[8] = Cytotoxicity against […] cells; type: cell-based; conditions: HB1
[9] = test system: Hepatitis C virus; assay: Antiviral activity against Hepatitis C virus containing NS3/4a ps38 sequence by transient cell-base protease activity; type: functional, organism-based, Hepacivirus hominis
Summary of the method: as §2

[10] = test system: Hepatitis C virus; assay: Antiviral activity against Hepatitis C virus genotype 1b infected in […] cell by cell-based HCV replicon assay in presence of 50% normal human serum; type: functional, organism-based, Hepacivirus hominis
Summary of the method: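 Stable genotype 1b (con1) replicon cell line HB1, assayed in the presence of 50% normal human serum.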

[11] = Volume of distribution in dog at 2 mg/kg, iv by LC/MS/MS analysis; type: ADME, organism-based, Canis lupus familiaris; set-up: dose 2 mg/kg, route intravenous; conditions: in vivo
Summary of the method: as §1

[12] = test system: Hepatitis C virus; assay: Inhibition of Hepatitis C virus genotype 1b NS3/4A protease activity; set-up: species or system Hepatitis C virus subtype 1b
Summary of the method: as §3

[13] = Metabolic stability in dog liver assessed as drug level at 5 mg/kg, po after 24 hrs by LC/MS/MS analysis; type: ADME, organism-based, Canis lupus familiaris; set-up: dose 5 mg/kg, route oral; conditions: read-out: Drug uptake
Summary of the method: (§4)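 Single oral dose in polyethylene glycol 400 (2.0 ml/kg). A liver biopsy (~200 μl) was taken under sedation and homogenized in 4 volumes of deionized water. Drug was quantified by LC/MS/MS after protein precipitation.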

[14] = Plasma clearance in dog at 2 mg/kg, iv by LC/MS/MS analysis; type: ADME, organism-based, Canis lupus familiaris; set-up: dose 2 mg/kg, route intravenous
Summary of the method: (§5)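 Fasted animals received an intravenous bolus in DMSO at 1.0 ml/kg (rat), 0.1 ml/kg (dog) or 0.1 ml/kg (rhesus), with n = 3. Blood was drawn into EDTA tubes, and plasma was separated by centrifugation and stored at −70°C. Drug was quantified by LC/MS/MS after protein precipitation.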

[15] = test system: Hepatitis C virus; assay: Antiviral activity against Hepatitis C virus containing NS3/4a ps33 sequence by transient cell-base protease activity; type: functional, organism-based, Hepacivirus hominis
Summary of the method: as §2

[16] = test system: Hepatitis C virus; assay: Antiviral activity against Hepatitis C virus containing NS3/4a H77 sequence by transient cell-base protease activity; type: functional, organism-based, Hepacivirus hominis
[17] = test system: Hepatitis C virus; assay: Antiviral activity against Hepatitis C virus containing NS3/Q41R protease mutant activity by TaqMan-based assay; type: functional, organism-based, Hepacivirus hominis
[18] = test system: Hepatitis C virus; assay: Antiviral activity against Hepatitis C virus containing NS3/4a ps40 sequence by transient cell-base protease activity; type: functional, organism-based, Hepacivirus hominis
Summary of the method: as §2

[19] = biological target: T1, Neutrophil elastase (Homo sapiens, UniProt P08246); assay: Inhibition of human Neutrophil elastase 2
T1 sequence (P08246 whole entry): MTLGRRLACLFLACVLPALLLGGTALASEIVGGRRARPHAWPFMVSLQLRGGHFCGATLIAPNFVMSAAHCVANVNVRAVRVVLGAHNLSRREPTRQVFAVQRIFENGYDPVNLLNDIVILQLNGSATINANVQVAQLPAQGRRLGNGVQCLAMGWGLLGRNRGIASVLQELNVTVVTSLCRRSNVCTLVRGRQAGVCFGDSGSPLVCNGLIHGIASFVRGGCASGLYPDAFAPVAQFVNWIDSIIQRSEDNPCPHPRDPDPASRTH

[20] = test system: Hepatitis C virus; assay: Antiviral activity against Hepatitis C virus genotype 1b infected in […] cell by cell-based HCV replicon assay in presence of 10% fetal bovine serum; type: functional, organism-based, Hepacivirus hominis
Summary of the method: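 Stable genotype 1b (con1) replicon cell line HB1, assayed in medium with 10% fetal bovine serum.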

[21] = Metabolic stability in chimpanzee liver assessed as drug level at 10 mg/kg, po after 12 hrs by LC/MS/MS analysis; type: ADME, organism-based, Pan troglodytes; set-up: dose 10 mg/kg, route oral; conditions: read-out: Drug uptake
Summary of the method: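 Two uninfected chimpanzees were dosed orally in chocolate milk vehicle (0.67 ml/kg). A liver biopsy (~200 μl) was taken under sedation at the single 12-h time point, homogenized in 4 volumes of deionized water, and analysed by LC/MS/MS after protein precipitation.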

[22] = Half life in rat at 2 mg/kg, iv by LC/MS/MS analysis; type: ADME, organism-based; set-up: dose 2 mg/kg, route intravenous; conditions: in vivo
Summary of the method: as §5

[23] = Inhibition of human Chymotrypsin
[24] = Half life in rhesus monkey at 2 mg/kg, iv by LC/MS/MS analysis; type: ADME, organism-based, Macaca mulatta; set-up: dose 2 mg/kg, route intravenous; conditions: in vivo
Summary of the method: as §5

[25] = Metabolic stability in rhesus monkey liver assessed as drug level at 5 mg/kg, po after 24 hrs by LC/MS/MS analysis; type: ADME, organism-based, Macaca mulatta; set-up: dose 5 mg/kg, route oral; conditions: read-out: Drug uptake
Summary of the method: as §4

[26] = Volume of distribution in rat at 2 mg/kg, iv by LC/MS/MS analysis; type: ADME, organism-based; set-up: dose 2 mg/kg, route intravenous; conditions: in vivo
Summary of the method: as §1

[27] = AUC (0-24 hrs) in dog at 2 mg/kg, iv by LC/MS/MS analysis; type: ADME, organism-based, Canis lupus familiaris; set-up: time < 24 hr, dose 2 mg/kg, route intravenous; conditions: plasma
Summary of the method: as §5

[28] = biological target: Cathepsin B (Homo sapiens, UniProt P07858); assay: Inhibition of human Cathepsin B
[29] = biological target: T2, Chymase (Homo sapiens, UniProt P23946); assay: Inhibition of human Chymase
T2 sequence (P23946 whole entry): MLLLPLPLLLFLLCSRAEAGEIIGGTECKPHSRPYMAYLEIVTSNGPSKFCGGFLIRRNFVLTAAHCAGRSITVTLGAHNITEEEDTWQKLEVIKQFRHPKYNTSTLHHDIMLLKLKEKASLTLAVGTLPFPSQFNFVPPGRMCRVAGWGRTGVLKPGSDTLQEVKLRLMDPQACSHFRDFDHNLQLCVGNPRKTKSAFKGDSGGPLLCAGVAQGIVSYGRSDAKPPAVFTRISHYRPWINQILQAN

[30] = Inhibition of Hepatitis C virus genotype 1a NS3/4A protease activity; set-up: species or system Hepatitis C virus subtype 1a
Summary of the method: as §3

[31] = test system: Hepatitis C virus; assay: Antiviral activity against Hepatitis C virus containing NS3/4a ps36 sequence by transient cell-base protease activity; type: functional, organism-based, Hepacivirus hominis
Summary of the method: as §2

[32] = test system: Hepatitis C virus; assay: Antiviral activity against Hepatitis C virus containing NS3/D168Y protease mutant activity by TaqMan-based assay; type: functional, organism-based, Hepacivirus hominis
[33] = test system: Hepatitis C virus; assay: Antiviral activity against Hepatitis C virus containing NS3/R155K protease mutant activity by TaqMan-based assay; type: functional, organism-based, Hepacivirus hominis
Summary of the method: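 Panel of stable HCV replicon cell lines carrying NS3 protease mutations. Replicon RNA read out by a TaqMan-based assay, and EC50 values determined.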

[34] = test system: Hepatitis C virus; assay: Antiviral activity against Hepatitis C virus containing NS3/4a Con1 sequence by transient cell-base protease activity; type: functional, organism-based, Hepacivirus hominis

CC[C@@H]1C[C@]1(NC(=O)[C@@H]1C[C@@H]2CN1C(=O)[C@H](C(C)(C)C)NC(=O)OCC(C)(C)CCCCc1cccc3c1CN(C3)C(=O)O2)C(=O)NS(=O)(=O)C1CC1 [VANIPREVIR]
EC50 [1]: 1.6 nM | Vd [2]: 0.4 L/kg | EC50 [3]: 2.9 nM | EC50 [4]: 3.8 nM | EC50 [5]: 7.8 nM | EC50 [6]: 3.4 nM | Ki [7]: 1.4 nM | EC50 [8]: > 50000 nM | EC50 [9]: 6 nM | EC50 [10]: 13 nM | Vd [11]: 0.3 L/kg | Ki [12]: 0.06 nM | concentration at 24 h [13]: 600 nM | clearance [14]: 11 mL/min/kg | EC50 [15]: 9.5 nM | EC50 [16]: 4.5 nM | EC50 [17]: 5.2 nM | EC50 [18]: 2.9 nM | IC50 [19]: > 10000 nM | EC50 [20]: 5 nM | concentration at 12 h [21]: 31000 nM | half-life [22]: 0.9 h | IC50 [23]: 520 nM | half-life [24]: 1.3 h | concentration at 24 h [25]: 200 nM | Vd [26]: 1.9 L/kg | AUC(0-t) at 24 h [27]: 4.1 µM·h | IC50 [28]: > 10000 nM | IC50 [29]: > 10000 nM | Ki [30]: 0.07 nM | EC50 [31]: 4.9 nM | EC50 [32]: 430 nM | EC50 [33]: 350 nM | EC50 [34]: 4.1 nM
